Experimental data as given in ChEMBL document CHEMBL3108694, “Development of novel dual binders as potent, selective, and orally bioavailable tankyrase inhibitors” (J Med Chem, 2013).
In brackets after ≈: the same amount, converted by molar mass.

Experiments:
Plasma = experiment: Unbound plasma concentration in athymic nude mouse xenografted with human DLD1 cells at 50 mg/kg, po qd administered for 3 days measured 24 hrs post last dose; format: ADME, organism-based, DLD-1; design: dose 50 mg/kg, route oral; conditions: in vivo
Summary of the method: (§1)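 Athymic nude mice carried subcutaneous DLD-1 tumors engineered with a Wnt-responsive STF firefly luciferase and a constitutive Renilla luciferase. At about 250 mm³, mice were randomized (n = 4 per group) and dosed orally once daily for 3 days at 10 or 50 mg/kg, or with vehicle. Tumor axin2 was measured by MSD immunoassay. STF was read by Dual-Glo, firefly normalized to Renilla. Plasma was taken for exposure.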

Mus musculus [1] = experiment: Ex vivo inhibition of TNKS in tumor of athymic nude mouse xenografted with human DLD1 cells assessed as inhibition of super-Topflash reporter gene transcription at 50 mg/kg, po qd administered for 3 days measured 24 hrs post last dose by dual-glo luciferase reporter gene assay relative to control; format: functional; conditions: DLD-1; summary of the method: as §1
Mus musculus [2] = experiment: Ex vivo inhibition of TNKS in tumor of athymic nude mouse xenografted with human DLD1 cells assessed as inhibition of super-Topflash reporter gene transcription at 10 mg/kg, po qd administered for 3 days measured 24 hrs post last dose by dual-glo luciferase reporter gene assay relative to control; format: functional; conditions: DLD-1; summary of the method: as §1
[3] = Oral bioavailability in rat at 2 mg/kg; format: ADME, organism-based; conditions: in vivo
[4] = Tmax in CD-1 mouse at 30 mg/kg, po; format: ADME, organism-based; design: dose 30 mg/kg, route oral; conditions: in vivo
Summary of the method: (§2)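 Male CD-1 mice given a single oral dose of 30 mg/kg. Vehicle was 10% Pluronic F68, 30% HPBCD and 60% water, pH adjusted to 10.0 with NaOH for most compounds or to 2.5 with methanesulfonic acid for one. Mean plasma PK parameters were reported.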

[5] = AUC (0 to infinity) in CD-1 mouse at 30 mg/kg, po; format: ADME, organism-based; design: time infinity, dose 30 mg/kg, route oral; conditions: plasma; summary of the method: as §2
[6] = Cmax in CD-1 mouse at 30 mg/kg, po; format: ADME, organism-based; design: dose 30 mg/kg, route oral; conditions: in vivo; summary of the method: as §2
[7] = Half life in rat at 0.5 mg/kg, iv; format: ADME, organism-based; design: dose 0.5 mg/kg, route intravenous; conditions: in vivo
Summary of the method: (§3)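 Male rats received a single intravenous dose of 0.5 mg/kg. Mean clearance, steady-state volume of distribution and half-life were reported.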

[8] = Volume of distribution at steady state in rat at 0.5 mg/kg, iv; format: ADME, organism-based; design: dose 0.5 mg/kg, route intravenous; conditions: in vivo, read-out: Vdss; summary of the method: as §3
[9] = Inhibition of TNKS in human DLD1 cells expressing APC mutant assessed as inhibition of super-Topflash reporter gene transcription after 40 to 48 hrs by dual-glo luciferase reporter gene assay; format: cell-based; conditions: DLD-1
Summary of the method: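 DLD-1 cells carried an 8× TCF-driven firefly luciferase and an EF1a-driven Renilla luciferase, and were seeded at 10 000/well in RPMI with 10% FBS without antibiotics. A 10-point, 3-fold dilution series starting at 10 μM was applied for 40–48 h at 37 °C. Firefly and Renilla activities were read with Dual-Glo reagents.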

[10] = Inhibition of TNKS in human SW480 cells assessed as accumulation of axin-2 into cytoplasmic foci after 24 hrs by Hoechst dye-based assay; conditions: SW480, 24 h
[11] = Solubility in fasted state simulated intestinal fluid at pH 6.8; format: ADME
[12] = Intrinsic clearance in rat liver microsomes at 1 uM after 30 mins; format: ADME; conditions: read-out: CLH
Summary of the method: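 Substrate depletion in rat liver microsomes: 0.25 mg protein/mL, 1 mM NADPH and 2 mM MgCl2 in 50 mM potassium phosphate, pH 7.4, prewarmed to 37 °C. Test compound was added to a final 1 μM, and parent loss was measured after 30 min at 37 °C.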

[13] = (§4) Inhibition of TNKS in human SW480 cells assessed as degradation of total pool of beta-catenin after 40 to 48 hrs; format: cell-based
Summary of the method: (§5)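 SW480 cells were seeded at 10 000/well in MEMα with 10% HI FBS, GlutaMAX, pyruvate and 10 mM HEPES. They were treated with a 10-point, 3-fold dilution series at 0.1% final DMSO for 40–48 h at 37 °C, then lysed. Total β-catenin was measured by MSD sandwich immunoassay (polyclonal capture, SULFO-TAG mAb detection).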

[14] = Clearance in rat at 0.5 mg/kg, iv; format: ADME, organism-based; design: dose 0.5 mg/kg, route intravenous; conditions: in vivo; summary of the method: as §3
[15] = Fraction unbound in mouse plasma at 5 uM after 5 hrs by equilibrium dialysis method; format: ADME, cell-free
Summary of the method: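 Mouse plasma was spiked to a final 5 μM and equilibrium-dialyzed against plasma water (ultrafiltrate) for 5 h at 37 °C in a CO2 incubator, using a rapid equilibrium dialysis device. Fraction unbound was determined in duplicate.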

[16] = Half life in CD-1 mouse plasma at 1 uM by LC-MS/MS analysis; format: ADME, cell-free
Summary of the method: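 Lithium-heparinized CD-1 mouse plasma was spiked with 1 μM substrate and incubated at 37 °C for 3 h, sampling at 0, 0.167, 1, 2 and 3 h (n = 2). Samples underwent acetonitrile protein precipitation with tolbutamide as internal standard. Analysis was by reversed-phase UPLC-ESI-MS/MS in MRM mode.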

SW480 = experiment: as §4; format: cell-based; conditions: dose or concentration not given here; summary of the method: as §5
[17] = target: T1, Poly [ADP-ribose] polymerase tankyrase-1 (Homo sapiens, UniProt O95271); experiment: Inhibition of 6x-His-tagged TNKS1 (unknown origin) after 60 mins
T1 sequence (O95271 whole entry): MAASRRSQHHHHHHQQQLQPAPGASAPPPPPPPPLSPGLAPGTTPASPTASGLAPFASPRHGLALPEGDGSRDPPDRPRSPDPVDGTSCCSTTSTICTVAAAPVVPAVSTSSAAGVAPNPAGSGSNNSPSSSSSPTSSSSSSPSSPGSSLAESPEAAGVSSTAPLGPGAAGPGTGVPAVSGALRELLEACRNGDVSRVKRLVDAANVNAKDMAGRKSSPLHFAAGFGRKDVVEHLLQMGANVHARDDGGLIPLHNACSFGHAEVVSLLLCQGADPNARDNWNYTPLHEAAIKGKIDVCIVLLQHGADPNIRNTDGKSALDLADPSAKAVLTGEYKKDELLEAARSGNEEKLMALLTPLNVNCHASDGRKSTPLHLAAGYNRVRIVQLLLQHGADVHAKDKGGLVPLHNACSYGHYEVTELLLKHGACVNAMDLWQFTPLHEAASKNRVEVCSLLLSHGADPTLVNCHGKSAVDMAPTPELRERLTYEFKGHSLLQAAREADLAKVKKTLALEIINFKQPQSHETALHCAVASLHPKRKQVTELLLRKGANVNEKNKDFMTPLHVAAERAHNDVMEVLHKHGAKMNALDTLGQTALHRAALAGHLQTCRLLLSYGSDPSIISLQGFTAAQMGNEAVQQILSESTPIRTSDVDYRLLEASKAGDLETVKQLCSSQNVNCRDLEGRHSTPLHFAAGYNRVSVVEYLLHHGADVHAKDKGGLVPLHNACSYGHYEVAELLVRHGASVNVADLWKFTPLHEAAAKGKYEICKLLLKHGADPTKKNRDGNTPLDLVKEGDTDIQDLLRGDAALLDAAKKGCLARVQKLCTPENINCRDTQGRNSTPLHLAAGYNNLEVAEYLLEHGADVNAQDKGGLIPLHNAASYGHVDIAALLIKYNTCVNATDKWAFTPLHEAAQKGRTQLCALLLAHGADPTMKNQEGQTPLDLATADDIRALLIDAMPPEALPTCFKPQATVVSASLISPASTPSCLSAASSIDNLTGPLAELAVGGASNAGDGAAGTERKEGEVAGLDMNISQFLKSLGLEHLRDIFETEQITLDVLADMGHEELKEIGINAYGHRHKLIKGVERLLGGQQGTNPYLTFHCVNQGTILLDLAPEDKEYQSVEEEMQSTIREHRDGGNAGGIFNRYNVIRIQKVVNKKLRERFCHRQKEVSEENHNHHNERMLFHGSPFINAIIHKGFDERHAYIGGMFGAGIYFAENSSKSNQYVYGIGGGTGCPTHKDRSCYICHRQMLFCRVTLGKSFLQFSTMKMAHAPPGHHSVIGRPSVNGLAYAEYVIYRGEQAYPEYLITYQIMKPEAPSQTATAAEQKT

[18] = Volume of distribution at steady state in rat at 5 mg/kg, iv; format: ADME, organism-based; design: dose 5 mg/kg, route intravenous; conditions: in vivo, read-out: Vdss
[19] = Half life in rat at 5 mg/kg, iv; format: ADME, organism-based; design: dose 5 mg/kg, route intravenous; conditions: in vivo
Rattus norvegicus [20] = experiment: Clearance in rat at 5 mg/kg, iv; format: ADME, organism-based; design: dose 5 mg/kg, route intravenous; conditions: in vivo
Rattus norvegicus [21] = experiment: AUC (infinity) in rat at 5 mg/kg, iv; format: ADME, organism-based, Plasma; design: time infinity, dose 5 mg/kg, route intravenous; conditions: in vivo

Structure (SMILES) | Cp(f) (Plasma) [µM] | inhibition in vivo at 50 mg/kg (Mus musculus [1]) [%] | inhibition in vivo at 10 mg/kg (Mus musculus [2]) [%] | bioavailability [3] [%] | Tmax [4] [min] | AUC(0-inf) [5] [µM·h] | Cmax [6] [µM] | half-life [7] [min] | Vd [8] [L/kg] | IC50 [9] [nM] | EC50 [10] [nM] | solubility [11] [µg/mL] | IC50 [13] [nM] | clearance [14] [L/h/kg] | fraction unbound at 5 h, 5 µM [15] | half-life at 1 µM [16] [min] | IC50 [17] [nM] | further results
O=C(CCSc1nc2ccccc2c(=O)[nH]1)N[C@H]1CC[C@H](c2nnc(-c3ccccc3)o2)CC1 | 0.013 | 58 | 51 | 13 | 34.8 | 49.5 | 18.7 | 108 | 0.7 | 0.6 | 3.9 | 7 (≈ 14.7 µM) | 4 | 0.83 | 0.017 | – | – | microsomal CLint at 1 µM [12]: 57 µL/min/mg
Cn1nc(-c2ccc(NC(=O)CCc3nc4ccccc4c(=O)[nH]3)cc2)c2ccccc21 | – | – | – | – | – | – | – | – | – | – | – | – | – | – | – | > 1000 | 400 | inhibition (SW480): > 50%
N#Cc1ccc(O[C@H]2CC[C@H](NC(=O)CCSc3nc4ccccc4c(=O)[nH]3)CC2)cc1 | 0.009 | 79 | 70 | 21 | 90 | 141 | 24.2 | 168 | 0.32 | 0.3 | 4 | – | 1.9 | 0.12 | 0.006 | – | – | –
O=C(CCSc1nc2ccccc2c(=O)[nH]1)N[C@H]1CC[C@H](Oc2ccncc2)CC1 | – | – | – | – | 40.2 | 11.5 | 7 | 42 | 0.4 | 0.7 | 6.8 | – | 6.9 | 0.66 | 0.032 | – | – | –
COc1ccccc1NC(=O)c1ccc(NC(=O)CCc2nc3ccccc3c(=O)[nH]2)cc1 | – | – | – | – | – | – | – | – | – | – | – | 6.6 (≈ 14.9 µM) | 160 | – | – | 40 | 10 | Vd [18]: 4.69 L/kg; half-life [19]: 22.2 min; CL (Rattus norvegicus [20]): 10.9 L/h/kg; AUC (Rattus norvegicus [21]): 0.11 µM·h
